The source made the active and inactive calls. The calls are words filed in the database; no cut-off is given here.
How the values were obtained:
[1] = target: T1, Phosphatidylinositol 4,5-bisphosphate 3-kinase catalytic subunit alpha isoform (Homo sapiens, UniProt P42336); conditions: 100 nM
[2] = target: Phosphatidylinositol 4,5-bisphosphate 3-kinase catalytic subunit alpha isoform (Homo sapiens, UniProt P42336, E545K); experiment: Inhibition of recombinant PI3K p110alpha E545K mutant using L-alpha-phosphatidylinositol as substrate and [gamma33P]ATP after 60 mins by thin layer chromatographic technique
[3] = target: Dual specificity mitogen-activated protein kinase kinase 1 (Homo sapiens) (UniProt Q02750); experiment: Inhibition of MKK1 assessed as residual activity at 10 uM
[4] = target: High affinity nerve growth factor receptor (Homo sapiens) (UniProt P04629); experiment: Inhibition of TrkA assessed as residual activity at 1 uM
[5] = Cytotoxicity against human NZB5 cells expressing wild type p110alpha assessed as inhibition of [3H]thymidine incorporation after 5 days; format: functional, cell-based
Summary of the method: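 Early-passage lab-derived lines in α-MEM with insulin, transferrin, selenite and 5% FBS. Seeded at 1000 cells/well; drug added in 10-fold steps up to 20 µM. Incubated five days under 5% O₂/5% CO₂/90% N₂, with ³H-thymidine (0.04 µCi/well) over the last 6 h. Duplicates per dose; least-squares exponential fit; IC50 is the concentration giving 50% less incorporation.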

[6] = target: T1, Phosphatidylinositol 4,5-bisphosphate 3-kinase catalytic subunit alpha isoform; experiment: Inhibition of recombinant PI3K p110alpha using L-alpha-phosphatidylinositol as substrate and [gamma33P]ATP after 60 mins by thin layer chromatographic technique
Summary of the method: (§1)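 In-house recombinant class Ia PI3K isoform (0.1 µg) with L-α-phosphatidylinositol substrate in lipid kinase buffer (Tris–HCl pH 7.4, NaCl, EDTA), 1% DMSO final. Started with ATP mix (5 mM MgCl₂, 100 µM ATP plus [γ-³³P]ATP), 1 h at room temperature, stopped with 1 M HCl. Lipids extracted in two steps, separated by TLC, read by phosphorimager. Nine inhibitor concentrations; IC50 averaged over two experiments.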

[7] = Inhibition of PKA assessed as residual activity at 1 uM
[8] = target: Insulin receptor (Homo sapiens) (UniProt P06213); experiment: Inhibition of IR assessed as residual activity at 10 uM
[9] = target: Phosphatidylinositol 4,5-bisphosphate 3-kinase catalytic subunit gamma isoform (Homo sapiens, UniProt P48736); experiment: Inhibition of PI3K p110gamma
Summary of the method: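 Recombinant PI3K isoform made in-house, mixed with phosphatidylinositol substrate and inhibitor in 1% DMSO. Lipid kinase buffer (2× stock: 40 mM Tris-HCl pH 7.4, 200 mM NaCl, 1 mM EDTA). Started with ATP/MgCl₂ (5 mM)/[γ-³³P]ATP mix, 1 h at room temperature, stopped with 1 M HCl. Lipids extracted, separated by TLC and read by phosphorimager. Nine concentrations, run twice, IC50s averaged.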

Mus musculus [10] = experiment: Toxicity in human HCT116 cells xenografted Rag1 knockout mouse assessed as body weight loss at 20 mg/kg, ip qd measured up to day 10; format: organism-based, HCT-116; parameters: dose 20 mg/kg, route intraperitoneal; conditions: in vivo
Summary of the method: (§2)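 Female specific-pathogen-free Rag1−/− mice carrying subcutaneous HCT-116 tumours, given 20 mg/kg ip daily for 14 days in a DMSO/PEG-400/hydroxypropyl-β-cyclodextrin/water vehicle; controls received vehicle; n = 7 per group. Bodyweight recorded daily; mice culled if loss exceeded 20% of starting weight.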

[11] = target: Phosphatidylinositol 4,5-bisphosphate 3-kinase catalytic subunit beta isoform (Homo sapiens, UniProt P42338); experiment: Inhibition of recombinant PI3K p110beta using L-alpha-phosphatidylinositol as substrate and [gamma33P]ATP after 60 mins by thin layer chromatographic technique
Summary of the method: as §1

[12] = target: Misshapen-like kinase 1 (Homo sapiens) (UniProt Q8N4C8); experiment: Inhibition of MINK1 assessed as residual activity at 10 uM
[13] = Selectivity ratio of IC50 for PI3K p110beta to IC50 for PI3K p110alpha
[14] = target: T1, Phosphatidylinositol 4,5-bisphosphate 3-kinase catalytic subunit alpha isoform; conditions: 100 nM; remark: listed apart in the source
[15] = Selectivity ratio of IC50 for PI3K p110delta to IC50 for PI3K p110alpha
[16] = target: High affinity nerve growth factor receptor (Homo sapiens) (UniProt P04629); experiment: Inhibition of TrkA assessed as residual activity at 10 uM
[17] = target: Mitogen-activated protein kinase 14 (Homo sapiens) (UniProt Q16539); experiment: Inhibition of p38alpha assessed as residual activity at 10 uM
[18] = target: Ribosomal protein S6 kinase alpha-1 (Homo sapiens) (UniProt Q15418); experiment: Inhibition of RSK1 assessed as residual activity at 1 uM
[19] = target: Mitogen-activated protein kinase 14 (Homo sapiens) (UniProt Q16539); experiment: Inhibition of p38alpha assessed as residual activity at 1 uM
[20] = target: Dual specificity mitogen-activated protein kinase kinase 1 (Homo sapiens) (UniProt Q02750); experiment: Inhibition of MKK1 assessed as residual activity at 1 uM
[21] = target: Phosphatidylinositol 4,5-bisphosphate 3-kinase catalytic subunit alpha isoform (Homo sapiens, UniProt P42336, H1047R); experiment: Inhibition of PI3K […] H1047R mutant-mediated PKB phosphorylation at Thr308 in human HCT116 cells after 15 mins by immunoblot analysis; format: cell-based, HCT-116
Summary of the method: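 HCT-116 cells in MEM alpha with 10% FBS and penicillin/streptomycin were seeded, grown 1 day, then serum-starved overnight. They were exposed to a range of inhibitor concentrations in DMSO (0.1% final) for 15 min, then stimulated with 500 nM insulin for 5 min. Phospho-PKB (Ser473 or Thr308) was detected by immunoblotting.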

[22] = Inhibition of DNA-PK
[23] = Inhibition of PKA assessed as residual activity at 10 uM
[24] = target: Misshapen-like kinase 1 (Homo sapiens) (UniProt Q8N4C8); experiment: Inhibition of MINK1 assessed as residual activity at 1 uM
Mus musculus [25] = experiment: Toxicity in human HCT116 cells xenografted Rag1 knockout mouse assessed as mortality at 20 mg/kg, ip qd for 14 days; format: organism-based, HCT-116; parameters: dose 20 mg/kg, route intraperitoneal; conditions: in vivo, 336 h
Summary of the method: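 Age-matched specific pathogen-free female Rag1-/- mice bearing subcutaneous HCT-116 tumours (5 × 10⁶ cells inoculated in PBS), n = 7 per group. Drug given ip at 20 mg/kg once daily for 14 days in 7.5% DMSO/42.5% PEG-400/20% 2-hydroxypropyl-β-cyclodextrin/30% water; controls received vehicle alone. Bodyweight recorded daily; mice culled when weight loss exceeded 20% of starting weight.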

[26] = target: Insulin receptor (Homo sapiens) (UniProt P06213); experiment: Inhibition of IR assessed as residual activity at 1 uM
Mus musculus [27] = experiment: Toxicity in human HCT116 cells xenografted Rag1 knockout mouse assessed as body weight loss at 20 mg/kg, ip qd measured after 10 days relative to untreated control; format: organism-based, HCT-116; parameters: dose 20 mg/kg, route intraperitoneal; conditions: in vivo, 240 h
Summary of the method: as §2

[28] = target: Ribosomal protein S6 kinase alpha-1 (Homo sapiens) (UniProt Q15418); experiment: Inhibition of RSK1 assessed as residual activity at 10 uM

T1 sequence (P42336 whole entry, canonical isoform): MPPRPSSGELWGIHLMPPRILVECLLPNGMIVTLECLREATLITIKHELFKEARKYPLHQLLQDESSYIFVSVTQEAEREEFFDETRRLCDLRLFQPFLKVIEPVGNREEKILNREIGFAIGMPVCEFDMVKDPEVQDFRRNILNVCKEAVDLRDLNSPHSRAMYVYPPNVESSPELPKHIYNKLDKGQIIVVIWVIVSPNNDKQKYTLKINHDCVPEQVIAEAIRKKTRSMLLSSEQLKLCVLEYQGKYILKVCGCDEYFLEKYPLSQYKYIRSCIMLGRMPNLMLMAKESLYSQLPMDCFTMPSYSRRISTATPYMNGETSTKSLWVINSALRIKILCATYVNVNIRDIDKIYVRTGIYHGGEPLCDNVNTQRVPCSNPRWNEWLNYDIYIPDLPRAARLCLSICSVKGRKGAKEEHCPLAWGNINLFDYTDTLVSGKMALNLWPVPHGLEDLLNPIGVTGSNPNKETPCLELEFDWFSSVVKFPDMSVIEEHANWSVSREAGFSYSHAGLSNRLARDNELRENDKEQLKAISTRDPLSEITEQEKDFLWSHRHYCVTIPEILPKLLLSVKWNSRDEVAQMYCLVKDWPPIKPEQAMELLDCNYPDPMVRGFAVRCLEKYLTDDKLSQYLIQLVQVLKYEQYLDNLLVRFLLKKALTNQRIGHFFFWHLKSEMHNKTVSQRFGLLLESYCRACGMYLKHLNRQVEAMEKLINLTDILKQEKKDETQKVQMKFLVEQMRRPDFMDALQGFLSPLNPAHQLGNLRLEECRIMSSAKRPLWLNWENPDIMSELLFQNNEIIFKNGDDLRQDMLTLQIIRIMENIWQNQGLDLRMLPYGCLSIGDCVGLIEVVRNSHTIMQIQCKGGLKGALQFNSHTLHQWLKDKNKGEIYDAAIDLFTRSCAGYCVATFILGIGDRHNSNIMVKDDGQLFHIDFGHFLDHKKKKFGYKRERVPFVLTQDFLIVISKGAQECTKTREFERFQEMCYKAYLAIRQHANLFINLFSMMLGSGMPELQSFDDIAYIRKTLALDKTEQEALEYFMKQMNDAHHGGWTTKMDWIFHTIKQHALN
Sequence of Ribosomal protein S6 kinase alpha-1 (Homo sapiens) (Q15418 whole entry): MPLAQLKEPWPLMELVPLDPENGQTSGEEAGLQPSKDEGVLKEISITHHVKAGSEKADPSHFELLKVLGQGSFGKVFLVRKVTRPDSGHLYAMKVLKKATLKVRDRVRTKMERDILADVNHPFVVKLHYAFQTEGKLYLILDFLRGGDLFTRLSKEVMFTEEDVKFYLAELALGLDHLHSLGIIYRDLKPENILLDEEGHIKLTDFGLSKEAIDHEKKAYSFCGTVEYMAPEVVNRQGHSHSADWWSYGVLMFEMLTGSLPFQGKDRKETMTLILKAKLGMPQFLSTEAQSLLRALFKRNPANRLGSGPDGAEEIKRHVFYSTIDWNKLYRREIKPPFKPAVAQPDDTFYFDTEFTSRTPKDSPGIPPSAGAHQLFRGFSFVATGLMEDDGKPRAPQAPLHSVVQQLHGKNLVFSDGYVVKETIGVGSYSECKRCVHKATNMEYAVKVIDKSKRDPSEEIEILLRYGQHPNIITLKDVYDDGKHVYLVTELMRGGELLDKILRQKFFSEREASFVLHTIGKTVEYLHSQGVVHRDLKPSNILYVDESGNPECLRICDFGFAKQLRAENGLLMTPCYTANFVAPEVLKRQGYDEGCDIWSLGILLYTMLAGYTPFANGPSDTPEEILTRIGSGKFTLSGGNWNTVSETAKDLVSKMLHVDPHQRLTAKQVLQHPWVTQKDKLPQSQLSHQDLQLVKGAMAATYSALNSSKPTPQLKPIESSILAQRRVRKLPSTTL
Sequence of Insulin receptor (Homo sapiens) (P06213 28-758 limits assumed): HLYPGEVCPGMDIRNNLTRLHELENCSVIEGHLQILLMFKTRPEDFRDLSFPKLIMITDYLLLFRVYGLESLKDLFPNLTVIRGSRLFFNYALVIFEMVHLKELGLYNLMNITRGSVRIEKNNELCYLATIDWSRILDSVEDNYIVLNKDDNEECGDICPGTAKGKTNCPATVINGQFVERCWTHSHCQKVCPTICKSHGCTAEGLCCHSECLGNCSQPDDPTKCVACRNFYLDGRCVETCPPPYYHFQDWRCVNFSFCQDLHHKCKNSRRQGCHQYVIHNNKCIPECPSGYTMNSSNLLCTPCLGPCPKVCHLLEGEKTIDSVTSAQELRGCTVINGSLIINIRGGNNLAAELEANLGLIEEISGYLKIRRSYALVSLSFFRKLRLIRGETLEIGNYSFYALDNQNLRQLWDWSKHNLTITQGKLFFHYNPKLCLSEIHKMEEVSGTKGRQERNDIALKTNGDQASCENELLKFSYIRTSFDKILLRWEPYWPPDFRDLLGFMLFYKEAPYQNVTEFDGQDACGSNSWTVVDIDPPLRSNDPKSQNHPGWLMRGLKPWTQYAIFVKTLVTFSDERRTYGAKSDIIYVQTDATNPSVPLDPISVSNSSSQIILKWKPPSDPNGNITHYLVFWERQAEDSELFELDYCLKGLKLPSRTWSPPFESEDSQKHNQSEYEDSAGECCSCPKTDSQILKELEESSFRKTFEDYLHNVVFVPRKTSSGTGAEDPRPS
Sequence of Insulin receptor (Homo sapiens) (P06213 763-1382 limits assumed): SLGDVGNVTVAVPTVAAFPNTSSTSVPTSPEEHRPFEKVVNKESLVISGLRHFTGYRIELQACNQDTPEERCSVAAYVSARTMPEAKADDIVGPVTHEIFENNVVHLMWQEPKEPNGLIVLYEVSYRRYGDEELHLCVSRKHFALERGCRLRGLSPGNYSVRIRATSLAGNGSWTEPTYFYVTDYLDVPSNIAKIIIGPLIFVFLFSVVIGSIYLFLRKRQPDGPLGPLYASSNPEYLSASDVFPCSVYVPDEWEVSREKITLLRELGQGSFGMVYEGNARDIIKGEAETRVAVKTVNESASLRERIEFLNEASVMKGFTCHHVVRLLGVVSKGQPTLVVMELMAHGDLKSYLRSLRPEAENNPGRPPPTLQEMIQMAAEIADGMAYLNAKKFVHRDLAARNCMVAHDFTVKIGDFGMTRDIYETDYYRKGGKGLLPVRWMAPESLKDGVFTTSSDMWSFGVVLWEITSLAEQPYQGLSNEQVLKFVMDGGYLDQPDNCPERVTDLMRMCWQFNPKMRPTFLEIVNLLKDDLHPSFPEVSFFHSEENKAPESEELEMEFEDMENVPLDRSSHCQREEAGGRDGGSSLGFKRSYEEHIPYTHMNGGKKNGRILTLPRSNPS
Sequence of Misshapen-like kinase 1 (Homo sapiens) (Q8N4C8 whole entry, looked up): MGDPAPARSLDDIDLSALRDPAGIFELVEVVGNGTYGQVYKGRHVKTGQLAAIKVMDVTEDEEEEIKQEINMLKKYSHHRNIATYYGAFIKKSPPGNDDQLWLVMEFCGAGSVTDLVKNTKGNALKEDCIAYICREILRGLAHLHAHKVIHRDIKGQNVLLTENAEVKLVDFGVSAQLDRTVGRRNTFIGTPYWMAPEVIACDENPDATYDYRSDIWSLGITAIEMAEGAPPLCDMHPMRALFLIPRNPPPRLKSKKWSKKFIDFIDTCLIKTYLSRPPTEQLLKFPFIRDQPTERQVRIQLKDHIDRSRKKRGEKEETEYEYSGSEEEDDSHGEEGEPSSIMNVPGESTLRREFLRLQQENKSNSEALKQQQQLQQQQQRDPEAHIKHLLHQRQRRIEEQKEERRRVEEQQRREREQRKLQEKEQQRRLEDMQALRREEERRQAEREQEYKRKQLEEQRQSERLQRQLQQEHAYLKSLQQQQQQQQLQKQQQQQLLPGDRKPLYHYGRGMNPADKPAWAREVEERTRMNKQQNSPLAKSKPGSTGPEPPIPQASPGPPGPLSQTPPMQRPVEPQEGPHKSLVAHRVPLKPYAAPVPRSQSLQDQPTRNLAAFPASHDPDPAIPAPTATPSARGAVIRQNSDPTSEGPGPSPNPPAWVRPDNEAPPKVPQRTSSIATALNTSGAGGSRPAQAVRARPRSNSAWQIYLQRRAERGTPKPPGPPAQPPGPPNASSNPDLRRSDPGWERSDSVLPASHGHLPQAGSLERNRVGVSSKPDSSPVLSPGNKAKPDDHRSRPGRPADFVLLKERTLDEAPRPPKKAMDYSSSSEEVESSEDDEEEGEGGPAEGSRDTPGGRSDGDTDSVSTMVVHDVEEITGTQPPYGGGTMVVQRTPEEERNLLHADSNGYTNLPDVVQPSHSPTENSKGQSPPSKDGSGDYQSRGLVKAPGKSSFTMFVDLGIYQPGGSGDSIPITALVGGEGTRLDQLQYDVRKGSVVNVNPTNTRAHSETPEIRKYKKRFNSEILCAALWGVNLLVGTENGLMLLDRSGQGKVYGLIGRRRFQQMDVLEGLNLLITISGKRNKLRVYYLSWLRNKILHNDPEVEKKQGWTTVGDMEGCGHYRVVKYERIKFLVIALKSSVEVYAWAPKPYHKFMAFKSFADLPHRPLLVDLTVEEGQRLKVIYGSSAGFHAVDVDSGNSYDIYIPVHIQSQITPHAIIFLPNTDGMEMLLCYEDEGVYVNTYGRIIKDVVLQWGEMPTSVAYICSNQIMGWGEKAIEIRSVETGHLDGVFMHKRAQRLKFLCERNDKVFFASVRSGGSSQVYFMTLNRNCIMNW
Sequence of Dual specificity mitogen-activated protein kinase kinase 1 (Homo sapiens) (Q02750 whole entry, canonical isoform): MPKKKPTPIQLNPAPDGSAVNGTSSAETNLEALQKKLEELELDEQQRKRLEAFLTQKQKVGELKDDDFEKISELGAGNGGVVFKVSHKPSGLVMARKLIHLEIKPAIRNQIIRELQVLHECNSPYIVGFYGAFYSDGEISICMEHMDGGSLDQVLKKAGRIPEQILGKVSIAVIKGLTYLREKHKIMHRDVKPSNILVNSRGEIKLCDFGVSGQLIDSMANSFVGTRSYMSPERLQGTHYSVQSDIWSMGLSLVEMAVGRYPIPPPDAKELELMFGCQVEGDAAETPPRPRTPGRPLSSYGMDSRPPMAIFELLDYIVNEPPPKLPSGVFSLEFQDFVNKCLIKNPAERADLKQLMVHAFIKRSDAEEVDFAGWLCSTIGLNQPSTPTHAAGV

**Q.** With Cc1ccc([N+](=O)[O-])cc1S(=O)(=O)N(C)/N=C/c1cnn2ccc(C#N)cc12 as the molecule, how does the inhibition [1] read?
**A.** inactive

**Q.** What about the IC50 [2] of the same molecule?
**A.** 0.7 nM

**Q.** And the Activity [3]?
**A.** 8%

**Q.** What about the Activity [4] of the same molecule?
**A.** 19%

**Q.** What about the IC50 [5] of the same molecule?
**A.** 60 nM

**Q.** What about the IC50 [6] of the same molecule?
**A.** 0.9 nM

**Q.** And the Activity [7]?
**A.** 1%

**Q.** And the Activity [8]?
**A.** 42%

**Q.** And the IC50 [9]?
**A.** 14 nM

**Q.** What about the Activity (Mus musculus [10]) of the same molecule?
**A.** Non-toxic

**Q.** What about the IC50 [11] of the same molecule?
**A.** 46 nM

**Q.** And the Activity [12]?
**A.** 2%

**Q.** And the Ratio IC50 [13]?
**A.** 50

**Q.** And the inhibition [14]?
**A.** inactive

**Q.** And the Ratio IC50 [15]?
**A.** 50

**Q.** And the Activity [16]?
**A.** 13%

**Q.** What about the Activity [17] of the same molecule?
**A.** 9%

**Q.** What about the Activity [18] of the same molecule?
**A.** 4%

**Q.** And the Activity [19]?
**A.** 18%

**Q.** What about the Activity [20] of the same molecule?
**A.** 10%

**Q.** And the IC50 [21]?
**A.** 26 nM

**Q.** And the IC50 [22]?
**A.** 1.1 nM

**Q.** What about the Activity [23] of the same molecule?
**A.** 1%

**Q.** And the Activity [24]?
**A.** 5%

**Q.** And the Activity (Mus musculus [25])?
**A.** Non-toxic

**Q.** And the Activity [26]?
**A.** 55%

**Q.** And the Activity (Mus musculus [27])?
**A.** 15%

**Q.** And the Activity [28]?
**A.** 2%

From ChEMBL document CHEMBL1926509, “Discovery of pyrazolo[1,5-a]pyridines as p110α-selective PI3 kinase inhibitors” (Bioorg Med Chem, 2012)
